PABP polyA inh: blocks human PABP binding to poly(A) RNA. fluorescence polarization. inhibition, % at 35 µM. 290,000 tested, 1% active. AID 2014;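 note: calls also rest on retests at 20 µM and on dose response follow-up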
Target sequence (P11940 whole entry, looked up): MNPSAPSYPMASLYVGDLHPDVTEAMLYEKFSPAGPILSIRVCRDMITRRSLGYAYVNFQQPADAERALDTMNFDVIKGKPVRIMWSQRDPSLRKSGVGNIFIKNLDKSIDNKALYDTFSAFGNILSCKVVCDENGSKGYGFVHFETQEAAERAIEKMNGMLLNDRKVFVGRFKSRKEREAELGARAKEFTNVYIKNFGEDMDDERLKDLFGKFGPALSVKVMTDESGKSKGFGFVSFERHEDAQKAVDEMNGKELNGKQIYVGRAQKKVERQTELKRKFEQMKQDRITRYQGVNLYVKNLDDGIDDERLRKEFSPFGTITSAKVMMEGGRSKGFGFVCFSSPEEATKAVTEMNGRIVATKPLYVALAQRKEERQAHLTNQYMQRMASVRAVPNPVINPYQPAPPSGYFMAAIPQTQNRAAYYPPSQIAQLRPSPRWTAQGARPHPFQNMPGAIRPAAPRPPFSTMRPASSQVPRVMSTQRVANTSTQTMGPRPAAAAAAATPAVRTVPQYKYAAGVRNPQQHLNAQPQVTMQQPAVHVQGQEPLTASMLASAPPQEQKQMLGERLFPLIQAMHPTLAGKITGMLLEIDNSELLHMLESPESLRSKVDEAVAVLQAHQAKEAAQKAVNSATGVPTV
ZTA DNA inh: ZTA (EBV) inhibition in EBNA-1 counter-screen | P03206 | ZTA-DNA binding, fluorescence polarization | inhibition, % at 11 µM | 320,000 tested, 0.15% active; in the data active = inhibition above about 33%
MLLE-PAM2 inh: blocks PAM2 peptide binding to the PABP1 MLLE domain; P11940; GST-MLLE / FITC-PAM2 fluorescence polarization; inhibition, % at 20 µM; 360,000 tested, 0.36% active; AID 588489; in the data active = inhibition above about 35%, passing the limit was not always enough;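 note: plate controls were DMSO wells with GST-MLLE for no effect and wells lacking GST-MLLE protein for full effect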
HCV NS3 hel inh: inhibitors of Hepatitis C virus NS3 helicase; NS3 helicase DNA unwinding, Cy5 molecular beacon fluorescence; inhibition, % at 10.9 µM; 290,000 tested, 0.56% active;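 active = inhibition above the mean of all tested compounds plus 3 SD, set per campaign, cut at about 35% in these data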;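 note: 0% = DMSO wells and 100% = thioflavine S control wells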
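Test system: hepatitis C virus NS3 helicase domain fragment enzyme. Also added: annealed dual-labelled DNA beacon duplex, ATP-started. Timing: 60 min unwinding reaction at 25 °C after ATP addition. Technique: Cy5 fluorescence. Measure: % inhibition of unwinding.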
eIF4H inh: inhibitors of RNA binding by human eIF4H; Q15056; eIF4H fluorescence polarization binding assay; inhibition, % at 35 µM; 290,000 tested, 0.94% active; AID 2012;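 note: calls also rest on retests at 20 µM and on dose response follow-up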
EBNA-1 inh: blocks EBNA-1 binding to DNA; EBNA-1 DNA binding, fluorescence polarization; inhibition, % at 14.8 µM; 300,000 tested, 0.34% active; AID 1950; in the data active = inhibition above about 28%
NS3 hel confirm: HCV NS3 helicase inhibition, confirmation assay; shares compounds with HCV NS3 hel inh; NS3 helicase DNA unwinding, Cy5 molecular beacon fluorescence; inhibition, % at 10.9 µM; 1,600 tested, 31% active;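 active = inhibition above the mean of all tested compounds plus 3 SD, cutoff set per campaign, cut at about 36% in these data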
DNA FID counter: intercalator displacement, NS3 helicase counter-screen; inhibition, % at 7.9 µM; DNA fluorescent intercalator displacement, fluorescence; shares compounds with HCV NS3 hel inh; 1,600 tested, 4% active; AID 1945; in the data active = inhibition above about 37%;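 note: 0% = vehicle and 100% = reference compound; higher means more displacement of ethidium bromide from the DNA hairpin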
An asterisk follows results filed as active; ? = inconclusive; / = not tested or not shown; + = active, no number. In the library only some 2.1% were active in any assay of this set; here they are far more common. Unless noted, the rule behind the calls is not given here.

SMILES	PABP polyA inh	ZTA DNA inh	MLLE-PAM2 inh	HCV NS3 hel inh	eIF4H inh	EBNA-1 inh	NS3 hel confirm	DNA FID counter
CCOCCCN(C(=O)Cn1nnc2ccccc21)C(C(=O)NCc1ccco1)c1ccncc1 (configuration not stated)	0.1	/	7.5	0.9	2.8	/	/	/
Cc1c(O)ccc(C(=O)CN2CCN(Cc3ccc4c(c3)OCO4)CC2)c1O	14.5	3.1	-0.2	84.3*	11.0	0.0	-4.5	34.5
CCn1cc(C(=O)O)c(=O)c2cc(F)c(N3CCN(C(=S)NC(=O)c4ccccc4Br)CC3)cc21	33.0	9.6	-47.7	50.3*	22.3	-17.7	11.8	0.9
CCCn1c2c(c(=N)c3c1CCC3)CCC2	/	2.5	-136.8	-46.0	/	6.0	/	/
CCOC(=O)c1c(N)sc(C(=O)N(C)C)c1CN1CCOCC1	-2.7	0.4	-9.8	1.8	-6.6	1.1	/	/
Cc1[nH]c2ccccc2c1C(=O)COC(=O)c1ccc[n+]([O-])c1	1.8	10.1	-12.7	45.6*	-2.6	2.5	-13.9	-2.5
CCOC(=O)CC(=O)CSc1nc(-c2ccc3c(c2)OCO3)cc(C(F)(F)F)c1C#N	82.5*	4.3	5.1	37.2*	?	-2.0	-2.0	0.7
CCCC1(c2ccccc2)NC(=O)N(CCN2C(=O)c3ccccc3C2=O)C1=O (configuration not stated)	1.8	-17.1	0.1	3.0	-5.5	-13.0	/	/
Cn1cccc1CC(=O)NNC(=S)Nc1ccccc1Cl	1.5	0.1	22.8	45.6*	64.5	-2.5	-9.1	13.0
COc1cc(NS(=O)(=O)c2ccc(NC(=S)NC(=O)c3ccc(F)cc3)cc2)nc(OC)n1	12.0	9.4	18.6	40.3*	-1.8	-16.1	27.4	-13.1
CC(/C=C1\SC(=S)N(NS(=O)(=O)c2ccc(C)cc2)C1=O)=C\c1ccccc1	12.6	22.7	-0.1	42.7*	2.8	23.1	85.7*	0.8
COc1cc(C=C(c2nc3ccccc3s2)c2nc3ccccc3s2)cc(OC)c1O	+	-4.1	-31.0	38.6*	52.3*	-8.4	-27.1	-7.8
COc1ccccc1C(=O)C1CCCN(C(=O)CCn2cnnn2)C1 (configuration not stated)	3.4	2.5	-1.6	-0.8	1.8	1.6	/	/
O=C1NC[C@H](Cc2ccccc2)N(C[C@H]2CCCN2C[C@H](Cc2ccccc2)N2C[C@H](Cc3ccccc3)N(CCc3ccccc3)C(=O)C2=O)C1=O	/	/	10.9	/	/	/	/	/
COC(=O)c1cc2n(n1)CCN(Cc1ccc(F)cc1)C2=O	0.0	-2.5	1.3	2.3	0.9	-5.8	/	/
CC(C)(C)NC(=O)CSc1nnc(-c2ccccn2)n1Cc1ccccc1	0.7	-7.8	0.9	-3.7	-2.9	12.3	/	/
CCC(C)c1ccccc1OCCCNC1CCCC1 (configuration not stated)	-1.8	-7.0	-1.5	4.6	4.1	-5.1	/	/
CCOC(=O)C1=C(C)N(c2ccc(C)c(C)c2)C(=O)/C1=C\c1ccco1	-1.0	4.0	9.3	1.1	-3.4	6.1	/	/
COc1ccc(COC(=O)NNC(=O)c2ccc(OC)cc2)cc1	57.2	-15.7	9.2	6.0	-2.8	1.0	/	/
O=C(CSc1ccc(Br)c2cccc(Cl)c12)Nc1ccc(S(=O)(=O)Nc2nccs2)cc1	6.9	12.1	4.4	38.3*	62.6	12.3	38.0*	8.0
CCn1c(SCC(=O)c2ccc3c(c2)OCCO3)nnc1-c1ccco1	5.8	-12.6	8.6	47.8*	-10.1	3.5	-6.8	-21.0
CCS(=O)(=O)C1=NN2C(=N)/C(=C\c3ccc(SCc4ccco4)o3)C(=O)N=C2S1	-1.5	/	-120.0	36.7*	?	/	65.4*	22.4
O=[N+]([O-])/C(C=Nc1ccccc1O)=C\Nc1ccccc1O	114.4	/	-7.1	38.3*	82.1	/	-8.8	18.9
CCOC(=O)c1sc(N2C(=O)C(O)=C(C(=O)c3ccco3)C2c2ccc([N+](=O)[O-])cc2)nc1C (configuration not stated)	2.8	-16.8	4.4	36.9*	13.7	0.8	105.6*	28.0
CCC(=NCCc1ccc(OC)c(OC)c1)c1ccccc1O	13.7	3.1	-4.4	2.9	7.5	6.3	/	/

High-throughput results as filed in PubChem BioAssay.
